Results published in ChEMBL document CHEMBL1141227, “Rhodamine-labeled 2beta-carbomethoxy-3beta-(3,4-dichlorophenyl)tropane analogues as high-affinity fluorescent probes for the dopamine transporter” (J Med Chem, 2005).

Columns and labels:
Assay type in all cases: cell-based, COS-7
[1] = target: T1, Sodium-dependent dopamine transporter (Homo sapiens, UniProt Q01959); assay: Displacement of [3H]dopamine from human DAT expressed in COS7 cells
Method in brief: (§1)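 Ki derived from inhibition of radiolabelled substrate uptake into COS-7 cells transiently expressing hDAT or hNET ([3H]dopamine) or hSERT ([3H]5-HT). […] Three to six experiments in triplicate, mean with SE interval.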

[2] = target: T1, Sodium-dependent dopamine transporter; assay: Displacement of [3H]CFT from human DAT expressed in COS7 cells
Method in brief: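 Competition binding on intact COS-7 cells transiently expressing hDAT, with [3H]CFT (2β-carbomethoxy-3β-(4-fluorophenyl)tropane) as radioligand. Ki from nonlinear regression, using a KD for [3H]CFT determined in parallel. Mean of two to three experiments in triplicate, with SE interval.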

[3] = target: Sodium-dependent serotonin transporter (Homo sapiens, UniProt P31645); assay: Displacement of [3H]5HT from human SERT expressed in COS7 cells; method in brief: as §1
Sequence of Sodium-dependent serotonin transporter (P31645 whole entry): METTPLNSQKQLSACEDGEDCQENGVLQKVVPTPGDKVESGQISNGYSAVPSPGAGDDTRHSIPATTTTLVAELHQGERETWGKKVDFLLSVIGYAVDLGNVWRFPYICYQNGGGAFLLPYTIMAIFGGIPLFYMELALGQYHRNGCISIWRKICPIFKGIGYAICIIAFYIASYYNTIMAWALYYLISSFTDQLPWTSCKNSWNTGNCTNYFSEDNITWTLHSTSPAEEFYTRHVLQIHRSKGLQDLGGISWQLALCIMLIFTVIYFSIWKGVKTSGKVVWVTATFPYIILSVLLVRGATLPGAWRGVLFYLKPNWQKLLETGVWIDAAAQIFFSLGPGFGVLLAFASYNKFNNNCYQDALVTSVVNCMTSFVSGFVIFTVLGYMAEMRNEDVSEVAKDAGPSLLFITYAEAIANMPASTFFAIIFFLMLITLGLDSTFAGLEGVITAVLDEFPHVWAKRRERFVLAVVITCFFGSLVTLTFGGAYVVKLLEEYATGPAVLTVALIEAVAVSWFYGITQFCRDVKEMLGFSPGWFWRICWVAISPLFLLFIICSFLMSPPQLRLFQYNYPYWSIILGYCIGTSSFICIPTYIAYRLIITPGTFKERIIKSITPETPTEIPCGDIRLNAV

[4] = target: Sodium-dependent noradrenaline transporter (Homo sapiens, UniProt P23975); assay: Displacement of [3H]dopamine from human NET expressed in COS7 cells; method in brief: as §1
Sequence of Sodium-dependent noradrenaline transporter (P23975 whole entry): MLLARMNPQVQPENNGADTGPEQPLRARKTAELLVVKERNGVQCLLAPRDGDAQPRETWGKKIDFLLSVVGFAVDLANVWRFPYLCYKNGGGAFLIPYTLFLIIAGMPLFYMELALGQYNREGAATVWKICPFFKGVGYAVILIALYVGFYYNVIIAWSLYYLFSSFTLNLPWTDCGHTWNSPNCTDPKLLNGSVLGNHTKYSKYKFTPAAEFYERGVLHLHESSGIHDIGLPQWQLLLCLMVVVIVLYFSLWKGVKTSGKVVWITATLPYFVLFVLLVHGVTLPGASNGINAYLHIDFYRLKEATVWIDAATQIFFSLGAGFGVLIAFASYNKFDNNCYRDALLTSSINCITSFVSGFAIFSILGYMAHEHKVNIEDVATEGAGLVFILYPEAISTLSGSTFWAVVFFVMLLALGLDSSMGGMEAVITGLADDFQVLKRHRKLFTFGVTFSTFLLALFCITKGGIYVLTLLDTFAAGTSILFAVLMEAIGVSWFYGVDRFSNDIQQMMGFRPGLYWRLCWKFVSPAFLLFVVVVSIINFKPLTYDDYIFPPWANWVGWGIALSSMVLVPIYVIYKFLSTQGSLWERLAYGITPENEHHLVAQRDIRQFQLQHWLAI

T1 sequence (Q01959 whole entry): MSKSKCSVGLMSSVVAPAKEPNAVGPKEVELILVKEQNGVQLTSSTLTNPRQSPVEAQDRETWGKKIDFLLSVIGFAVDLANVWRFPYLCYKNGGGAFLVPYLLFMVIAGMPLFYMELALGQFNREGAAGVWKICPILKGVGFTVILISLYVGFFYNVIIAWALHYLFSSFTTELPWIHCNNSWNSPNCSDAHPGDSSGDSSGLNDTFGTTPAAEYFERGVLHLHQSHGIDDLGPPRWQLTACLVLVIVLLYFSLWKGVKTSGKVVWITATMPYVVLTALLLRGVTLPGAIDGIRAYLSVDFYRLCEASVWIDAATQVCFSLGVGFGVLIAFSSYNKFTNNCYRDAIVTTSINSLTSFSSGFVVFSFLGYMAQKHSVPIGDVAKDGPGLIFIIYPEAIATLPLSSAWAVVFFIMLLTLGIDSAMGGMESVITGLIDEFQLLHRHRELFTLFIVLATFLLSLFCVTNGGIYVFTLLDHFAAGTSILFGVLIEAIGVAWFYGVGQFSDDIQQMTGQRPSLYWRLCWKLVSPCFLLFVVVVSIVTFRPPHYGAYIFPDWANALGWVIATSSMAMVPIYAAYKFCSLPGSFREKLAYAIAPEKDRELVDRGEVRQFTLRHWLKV

SMILES: COC(=O)[C@@H]1C2CCC(C[C@@H]1c1ccc(Cl)c(Cl)c1)N2CCNC(=O)CCCN1CCCc2cc3c(cc21)C(C)(C)C1=CC(=[N+](C)C)C=CC1=C3 (some centres undefined)
- Ki [1]: 250 nM
- Ki [2]: 50 nM
- Ki [3]: 227 nM
- Ki [4]: 308 nM

SMILES: COC(=O)[C@@H]1C2CCC(C[C@@H]1c1ccc(Cl)c(Cl)c1)N2C (some centres undefined)
- Ki [1]: 2.3 nM
- Ki [2]: 0.2 nM
- Ki [3]: 12 nM
- Ki [4]: 5 nM

SMILES: CCN(CC)c1ccc2c(-c3ccc(S(=O)(=O)NCCCCCC(=O)NCCOC(=O)[C@@H]4C5CCC(C[C@@H]4c4ccc(Cl)c(Cl)c4)N5C)cc3S(=O)(=O)[O-])c3ccc(=[N+](CC)CC)cc-3oc2c1 (some centres undefined)
- Ki [1]: 72 nM
- Ki [2]: 27 nM
- Ki [3]: 1490 nM
- Ki [4]: 177 nM

SMILES: CCN(CC)c1ccc2c(-c3ccc(S(=O)(=O)NCCCCCC(=O)NCCN4C5CCC4[C@@H](C(=O)OC)[C@@H](c4ccc(Cl)c(Cl)c4)C5)cc3S(=O)(=O)[O-])c3ccc(=[N+](CC)CC)cc-3oc2c1 (some centres undefined)
- Ki [1]: 62 nM
- Ki [2]: 18 nM
- Ki [3]: 392 nM
- Ki [4]: 194 nM

SMILES: CCN(CC)c1ccc2c(-c3ccc(S(=O)(=O)NC[C@H]4CC[C@H](C(=O)NCCN5C6CCC5[C@@H](C(=O)OC)[C@@H](c5ccc(Cl)c(Cl)c5)C6)CC4)cc3S(=O)(=O)[O-])c3ccc(=[N+](CC)CC)cc-3oc2c1 (some centres undefined)
- Ki [1]: 436 nM
- Ki [3]: 705 nM
- Ki [4]: 627 nM
